“And” between values parts separate entries of the source, which are not always exact repeats. Equal values may be shown once.
What was measured:
Format in all cases: toxicity, cell-based
[1] = tested on: U2OS; assay: Multiplex assay against U2OS; conditions: human
Method in brief: (§1)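 Per cents of healthy-nucleus cells form the tubulin, mitochondrial-mass and membrane-permeability phenotype values. Live cells were stained at seeding with Hoechst33342, BioTracker Green Microtubule Cytoskeleton Dye, MitoTracker Red and Annexin V Alexa Fluor 680. After compound addition they were imaged on a CQ1 microscope at 37°C and 5% CO2, and CellPathfinder machine-learning gating split them into Hoechst high-intensity objects or normal cells, normal cells into healthy, pyknosed or fragmented nuclei, and pyknosed cells into mitotic or apoptotic.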

[2] = tested on: HEK-293T; assay: Multiplex assay against HEK293T; conditions: human; method in brief: as §1
[3] = tested on: Fibroblast; assay: Multiplex assay against human fibroblast; method in brief: as §1
[4] = 12 h, 1 µM, compound concentration 1 uM
[5] = 12 h, 10 µM, compound concentration 10 uM
[6] = 24 h, 1 µM, compound concentration 1 uM
[7] = 24 h, 10 µM, compound concentration 10 uM
[8] = 48 h, 1 µM, compound concentration 1 uM
[9] = 48 h, 10 µM, compound concentration 10 uM

O=C(Nc1cc(C(F)(F)F)ccc1N1CCCCC1)c1ccncc1
Population Apoptotic (%) [1, 4]: 66.67% and 37.5%
Population Fragmented Nuclei (%) [1, 4]: 2.62% and 1.94%
Population Healthy Nuclei (%) [1, 4]: 90.31% and 82.58%
Population Hoechst High Intensity Objects (%) [1, 4]: 0%
Population Membrane Permeable-Phenotype (%) [1, 4]: 1.74% and 3.12%
Population Mitochondria Different-Phenotype (%) [1, 4]: 0% and 2.34%
Population Mitotic Cells (%) [1, 4]: 33.33% and 62.5%
Population Normal (%) [1, 4]: 100%
Population Pyknosed Nuclei (%) [1, 4]: 7.07% and 15.48%
Population Tubulin-Different-Phenotype (%) [1, 4]: 1.16% and 0.78%
Total Cell Count [1, 4]: 382 and 155
Population Apoptotic (%) [1, 5]: 32.65% and 31.25%
Population Fragmented Nuclei (%) [1, 5]: 1.78% and 5.19%
Population Healthy Nuclei (%) [1, 5]: 87.31% and 74.03%
Population Hoechst High Intensity Objects (%) [1, 5]: 0%
Population Membrane Permeable-Phenotype (%) [1, 5]: 2.81% and 6.14%
Population Mitotic Cells (%) [1, 5]: 67.35% and 68.75%
Population Normal (%) [1, 5]: 100%
Population Pyknosed Nuclei (%) [1, 5]: 10.91% and 20.78%
Population Tubulin-Different-Phenotype (%) [1, 5]: 6.89% and 7.89%
Total Cell Count [1, 5]: 449 and 154
Population Apoptotic (%) [1, 6]: 24.39% and 47.37%
Population Fragmented Nuclei (%) [1, 6]: 2.34% and 1.57%
Population Healthy Nuclei (%) [1, 6]: 89.65% and 88.48%
Population Hoechst High Intensity Objects (%) [1, 6]: 0%
Population Membrane Permeable-Phenotype (%) [1, 6]: 0.65% and 1.78%
Population Mitochondria Different-Phenotype (%) [1, 6]: 0.22% and 4.73%
Population Mitotic Cells (%) [1, 6]: 75.61% and 52.63%
Population Normal (%) [1, 6]: 100%
Population Pyknosed Nuclei (%) [1, 6]: 8.01% and 9.95%
Population Tubulin-Different-Phenotype (%) [1, 6]: 1.09% and 0.59%
Total Cell Count [1, 6]: 512 and 191
Population Apoptotic (%) [1, 7]: 35.62% and 25.81%
Population Fragmented Nuclei (%) [1, 7]: 1.19% and 3.28%
Population Healthy Nuclei (%) [1, 7]: 86.37% and 79.78%
Population Hoechst High Intensity Objects (%) [1, 7]: 0%
Population Membrane Permeable-Phenotype (%) [1, 7]: 1.18% and 2.05%
Population Mitotic Cells (%) [1, 7]: 64.38% and 74.19%
Population Normal (%) [1, 7]: 100%
Population Pyknosed Nuclei (%) [1, 7]: 12.44% and 16.94%
Population Tubulin-Different-Phenotype (%) [1, 7]: 5.13% and 1.37%
Population Apoptotic (%) [1, 8]: 36.36% and 35.71%
Population Fragmented Nuclei (%) [1, 8]: 3.47% and 3.02%
Population Healthy Nuclei (%) [1, 8]: 86.98% and 88.52%
Population Hoechst High Intensity Objects (%) [1, 8]: 0%
Population Membrane Permeable-Phenotype (%) [1, 8]: 1% and 4.1%
Population Mitochondria Different-Phenotype (%) [1, 8]: 0.37% and 3.75%
Population Mitotic Cells (%) [1, 8]: 63.64% and 64.29%
Population Normal (%) [1, 8]: 100%
Population Pyknosed Nuclei (%) [1, 8]: 9.54% and 8.46%
Population Tubulin-Different-Phenotype (%) [1, 8]: 1.37% and 2.05%
Total Cell Count [1, 8]: 922 and 331
Population Apoptotic (%) [1, 9]: 47.54% and 53.06%
Population Fragmented Nuclei (%) [1, 9]: 2.11% and 4.76%
Population Healthy Nuclei (%) [1, 9]: 86.22% and 78.57%
Population Hoechst High Intensity Objects (%) [1, 9]: 0.19% and 0%
Population Membrane Permeable-Phenotype (%) [1, 9]: 1.66% and 1.73%
Population Mitotic Cells (%) [1, 9]: 52.46% and 46.94%
Population Normal (%) [1, 9]: 99.81% and 100%
Population Pyknosed Nuclei (%) [1, 9]: 11.67% and 16.67%
Population Tubulin-Different-Phenotype (%) [1, 9]: 4.55% and 3.03%
Population Apoptotic (%) [2, 4]: 16.06% and 9.24%
Population Fragmented Nuclei (%) [2, 4]: 3.1% and 6.12%
Population Hoechst High Intensity Objects (%) [2, 4]: 0%
Population Membrane Permeable-Phenotype (%) [2, 4]: 0% and 10.53%
Population Mitochondria Different-Phenotype (%) [2, 4]: 30.11% and 10.53%
Population Mitotic Cells (%) [2, 4]: 83.94% and 90.76%
Population Normal (%) [2, 4]: 100%
Population Pyknosed Nuclei (%) [2, 4]: 42.41% and 80.95%
Total Cell Count [2, 4]: 323 and 147
Population Apoptotic (%) [2, 5]: 17.75% and 24.64%
Population Fragmented Nuclei (%) [2, 5]: 2.03% and 4.49%
Population Healthy Nuclei (%) [2, 5]: 48.84% and 17.98%
Population Hoechst High Intensity Objects (%) [2, 5]: 0.29% and 0%
Population Membrane Permeable-Phenotype (%) [2, 5]: 0% and 3.12%
Population Mitochondria Different-Phenotype (%) [2, 5]: 41.07% and 18.75%
Population Mitotic Cells (%) [2, 5]: 82.25% and 75.36%
Population Normal (%) [2, 5]: 99.71% and 100%
Population Pyknosed Nuclei (%) [2, 5]: 49.13% and 77.53%
Population Tubulin-Different-Phenotype (%) [2, 5]: 26.79% and 53.12%
Total Cell Count [2, 5]: 345 and 178
Population Apoptotic (%) [2, 6]: 12.5% and 17.7%
Population Fragmented Nuclei (%) [2, 6]: 1.79% and 1.82%
Population Healthy Nuclei (%) [2, 6]: 72.45% and 29.7%
Population Hoechst High Intensity Objects (%) [2, 6]: 0%
Population Membrane Permeable-Phenotype (%) [2, 6]: 1.48% and 2.04%
Population Mitochondria Different-Phenotype (%) [2, 6]: 13.33% and 12.24%
Population Mitotic Cells (%) [2, 6]: 87.5% and 82.3%
Population Normal (%) [2, 6]: 100%
Population Pyknosed Nuclei (%) [2, 6]: 25.76% and 68.48%
Population Tubulin-Different-Phenotype (%) [2, 6]: 11.36% and 12.24%
Population Apoptotic (%) [2, 7]: 30.61% and 27.07%
Population Fragmented Nuclei (%) [2, 7]: 1.11% and 2%
Population Healthy Nuclei (%) [2, 7]: 66.15% and 31.5%
Population Hoechst High Intensity Objects (%) [2, 7]: 0.22% and 0.5%
Population Membrane Permeable-Phenotype (%) [2, 7]: 1.68% and 0%
Population Mitochondria Different-Phenotype (%) [2, 7]: 34.01% and 33.33%
Population Mitotic Cells (%) [2, 7]: 69.39% and 72.93%
Population Normal (%) [2, 7]: 99.78% and 99.5%
Population Pyknosed Nuclei (%) [2, 7]: 32.74% and 66.5%
Population Tubulin-Different-Phenotype (%) [2, 7]: 39.39% and 14.29%
Total Cell Count [2, 7]: 450 and 201
Population Apoptotic (%) [2, 8]: 6.88% and 14.29%
Population Fragmented Nuclei (%) [2, 8]: 2.64% and 3.08%
Population Healthy Nuclei (%) [2, 8]: 85.29% and 66.08%
Population Hoechst High Intensity Objects (%) [2, 8]: 0%
Population Membrane Permeable-Phenotype (%) [2, 8]: 5.84% and 0.67%
Population Mitochondria Different-Phenotype (%) [2, 8]: 15.38% and 28.67%
Population Mitotic Cells (%) [2, 8]: 93.12% and 85.71%
Population Normal (%) [2, 8]: 100%
Population Pyknosed Nuclei (%) [2, 8]: 12.07% and 30.84%
Population Apoptotic (%) [2, 9]: 17.89% and 16.19%
Population Fragmented Nuclei (%) [2, 9]: 3.13% and 3.08%
Population Healthy Nuclei (%) [2, 9]: 80.83% and 56.54%
Population Hoechst High Intensity Objects (%) [2, 9]: 0% and 0.76%
Population Membrane Permeable-Phenotype (%) [2, 9]: 5.97% and 2.72%
Population Mitochondria Different-Phenotype (%) [2, 9]: 47.9% and 43.54%
Population Mitotic Cells (%) [2, 9]: 82.11% and 83.81%
Population Normal (%) [2, 9]: 100% and 99.24%
Population Pyknosed Nuclei (%) [2, 9]: 16.04% and 40.38%
Total Cell Count [2, 9]: 767 and 262
Population Fragmented Nuclei (%) [3, 4]: 13.9% and 8.06%
Population Healthy Nuclei (%) [3, 4]: 57.22% and 74.41%
Population Hoechst High Intensity Objects (%) [3, 4]: 0%
Population Membrane Permeable-Phenotype (%) [3, 4]: 1.87% and 1.91%
Population Mitochondria Different-Phenotype (%) [3, 4]: 6.54% and 10.83%
Population Mitotic Cells (%) [3, 4]: 92.59% and 75.68%
Population Normal (%) [3, 4]: 100%
Population Pyknosed Nuclei (%) [3, 4]: 28.88% and 17.54%
Population Tubulin-Different-Phenotype (%) [3, 4]: 13.08% and 22.93%
Total Cell Count [3, 4]: 187 and 211
Population Apoptotic (%) [3, 5]: 17.46% and 11.48%
Population Fragmented Nuclei (%) [3, 5]: 7.6% and 3.1%
Population Healthy Nuclei (%) [3, 5]: 55.56% and 69.91%
Population Hoechst High Intensity Objects (%) [3, 5]: 0%
Population Membrane Permeable-Phenotype (%) [3, 5]: 9.47% and 6.96%
Population Mitochondria Different-Phenotype (%) [3, 5]: 26.32% and 21.52%
Population Mitotic Cells (%) [3, 5]: 82.54% and 88.52%
Population Normal (%) [3, 5]: 100%
Population Pyknosed Nuclei (%) [3, 5]: 36.84% and 26.99%
Population Tubulin-Different-Phenotype (%) [3, 5]: 35.79% and 71.52%
Total Cell Count [3, 5]: 171 and 226
Population Apoptotic (%) [3, 6]: 11.76% and 28.57%
Population Fragmented Nuclei (%) [3, 6]: 9.18% and 7.73%
Population Healthy Nuclei (%) [3, 6]: 74.4% and 82.13%
Population Hoechst High Intensity Objects (%) [3, 6]: 0%
Population Membrane Permeable-Phenotype (%) [3, 6]: 4.55% and 4.12%
Population Mitochondria Different-Phenotype (%) [3, 6]: 4.55% and 8.82%
Population Mitotic Cells (%) [3, 6]: 88.24% and 71.43%
Population Normal (%) [3, 6]: 100%
Population Pyknosed Nuclei (%) [3, 6]: 16.43% and 10.14%
Population Tubulin-Different-Phenotype (%) [3, 6]: 16.23% and 21.76%
Total Cell Count [3, 6]: 207
Population Apoptotic (%) [3, 7]: 20.83% and 16.98%
Population Fragmented Nuclei (%) [3, 7]: 6.81% and 3.07%
Population Healthy Nuclei (%) [3, 7]: 68.06% and 73.68%
Population Hoechst High Intensity Objects (%) [3, 7]: 0%
Population Membrane Permeable-Phenotype (%) [3, 7]: 5.38% and 5.95%
Population Mitochondria Different-Phenotype (%) [3, 7]: 30.77% and 20.24%
Population Mitotic Cells (%) [3, 7]: 79.17% and 83.02%
Population Normal (%) [3, 7]: 100%
Population Pyknosed Nuclei (%) [3, 7]: 25.13% and 23.25%
Population Tubulin-Different-Phenotype (%) [3, 7]: 53.08% and 70.24%
Total Cell Count [3, 7]: 191 and 228
Population Apoptotic (%) [3, 8]: 11.11% and 10%
Population Fragmented Nuclei (%) [3, 8]: 14.08% and 11%
Population Healthy Nuclei (%) [3, 8]: 81.69% and 84.21%
Population Hoechst High Intensity Objects (%) [3, 8]: 0%
Population Membrane Permeable-Phenotype (%) [3, 8]: 1.72% and 2.84%
Population Mitochondria Different-Phenotype (%) [3, 8]: 8.62% and 5.11%
Population Mitotic Cells (%) [3, 8]: 88.89% and 90%
Population Normal (%) [3, 8]: 100%
Population Pyknosed Nuclei (%) [3, 8]: 4.23% and 4.78%
Total Cell Count [3, 8]: 213 and 209
Population Fragmented Nuclei (%) [3, 9]: 9.23% and 2.62%
Population Healthy Nuclei (%) [3, 9]: 81.54% and 82.97%
Population Hoechst High Intensity Objects (%) [3, 9]: 0%
Population Membrane Permeable-Phenotype (%) [3, 9]: 0% and 7.37%
Population Mitochondria Different-Phenotype (%) [3, 9]: 17.61% and 13.68%
Population Mitotic Cells (%) [3, 9]: 61.11% and 90.91%
Population Normal (%) [3, 9]: 100%
Population Pyknosed Nuclei (%) [3, 9]: 9.23% and 14.41%
Population Tubulin-Different-Phenotype (%) [3, 9]: 31.45% and 73.68%
Total Cell Count [3, 9]: 195 and 229
